In paper PMC3523390 (Molecular pharmacology, 2010):
Where two headings read alike, the source gives them in different places.

Experiments:
3T3-L1 preadipocytes = assay: 3T3-L1 adipocyte differentiation; type: cell-based, rodent; settings: 10 μM compound, 7 to 8 days
How it was run: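 Mouse 3T3-L1 preadipocytes grown in DMEM with 10% calf serum to confluence (day −2), held 2 more days, then switched at day 0 to DMEM with 10% FCS, 1 μg/ml insulin and test compound (DMSO ≤0.1% final). Medium renewed every 2 days to day 7–8. Cells formalin-fixed 1 h, Oil Red O-stained 10 min, photographed; bound dye eluted in isopropanol, read at 550 nm.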

hPPARγ LBD [1] = target: T1, hPPARγ LBD (Homo sapiens, UniProt P37231); assay: LanthaScreen TR-FRET PPARγ competitive ligand binding assay; settings: for Ki: hPPARγ LBD, displacement of Fluormone Pan-PPAR Green, Cheng-Prusoff
T1 sequence (P37231 238-503 limits assumed): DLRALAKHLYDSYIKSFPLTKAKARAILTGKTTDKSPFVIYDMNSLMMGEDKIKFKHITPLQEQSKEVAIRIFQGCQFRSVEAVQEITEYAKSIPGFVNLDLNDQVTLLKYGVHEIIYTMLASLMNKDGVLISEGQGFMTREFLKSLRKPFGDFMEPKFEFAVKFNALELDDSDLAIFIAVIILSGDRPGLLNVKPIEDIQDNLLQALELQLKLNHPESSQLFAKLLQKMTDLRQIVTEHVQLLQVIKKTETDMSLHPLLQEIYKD

Mouse PPARγ = target: T2, Mouse PPARγ (Mus musculus, UniProt P37238); assay: PPAR luciferase reporter gene transactivation in HEK-293 cells; type: cell-based; settings: for Mouse PPARγ Maximal Fold Activation: fold induction vs DMSO
T2 sequence (P37238 1-505): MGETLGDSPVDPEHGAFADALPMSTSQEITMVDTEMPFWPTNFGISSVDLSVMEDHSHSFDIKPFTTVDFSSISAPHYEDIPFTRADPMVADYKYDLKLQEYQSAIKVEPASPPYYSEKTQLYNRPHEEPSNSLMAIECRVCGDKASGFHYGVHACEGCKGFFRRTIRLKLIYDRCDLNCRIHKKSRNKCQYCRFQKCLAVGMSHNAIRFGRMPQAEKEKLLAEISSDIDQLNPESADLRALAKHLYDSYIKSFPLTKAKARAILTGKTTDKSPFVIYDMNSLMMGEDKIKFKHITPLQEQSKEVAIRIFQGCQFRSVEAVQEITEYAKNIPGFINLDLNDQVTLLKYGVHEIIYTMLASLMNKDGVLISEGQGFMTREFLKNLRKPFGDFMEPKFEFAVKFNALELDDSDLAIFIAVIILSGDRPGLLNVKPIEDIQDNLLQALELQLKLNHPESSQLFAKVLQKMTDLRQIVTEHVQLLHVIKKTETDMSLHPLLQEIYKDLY

hPPARγ = target: T3, hPPARγ (Homo sapiens, UniProt P37231); assay: as above; type: cell-based; settings: for hPPARγ Maximal Fold Activation / EC50: HEK-293, 18 h, N.D. = not detected up to 100 μM; for hPPARγ Maximal Fold Activation: fold induction vs DMSO; for concentration to reach saturation response (maximal activation): hPPARγ luciferase reporter, HEK-293; for EC50: read-out: hPPARγ EC50
T3 sequence (P37231 1-477 isoform P37231-2): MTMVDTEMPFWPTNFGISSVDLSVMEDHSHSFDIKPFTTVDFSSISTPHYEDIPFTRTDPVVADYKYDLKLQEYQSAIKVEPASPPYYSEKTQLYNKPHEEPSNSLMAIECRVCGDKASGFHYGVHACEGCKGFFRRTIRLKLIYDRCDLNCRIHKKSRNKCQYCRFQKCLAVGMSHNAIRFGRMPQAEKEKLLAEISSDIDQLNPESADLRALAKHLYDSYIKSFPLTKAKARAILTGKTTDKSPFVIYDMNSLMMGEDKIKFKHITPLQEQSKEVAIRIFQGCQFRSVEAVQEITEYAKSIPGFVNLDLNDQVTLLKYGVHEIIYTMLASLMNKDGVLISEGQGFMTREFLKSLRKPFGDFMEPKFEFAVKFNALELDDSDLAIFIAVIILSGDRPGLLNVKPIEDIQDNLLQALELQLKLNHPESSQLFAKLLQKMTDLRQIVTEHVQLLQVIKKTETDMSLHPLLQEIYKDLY

[2] = test system: 3T3-L1 cells and C3H10T1/2 cells; settings: ref Choi et al., 2009; cited from earlier work
[3] = test system: type 2 diabetic Goto-Kakizaki rats; settings: ref Sohn et al., 2007; cited from earlier work
hPPARγ LBD [4] = target: T1, hPPARγ LBD; assay: LanthaScreen TR-FRET PPARγ coactivator; type: biochemical; settings: 1 h incubation, 520 nm/495 nm ratio
hPPARα = target: T4, hPPARα (Homo sapiens, UniProt Q07869); assay: PPAR luciferase reporter gene transactivation in HEK-293 cells; type: cell-based; settings: HEK-293, 18 h, fold induction vs DMSO; N.D. = not detected up to 100 μM
T4 sequence (Q07869 1-468): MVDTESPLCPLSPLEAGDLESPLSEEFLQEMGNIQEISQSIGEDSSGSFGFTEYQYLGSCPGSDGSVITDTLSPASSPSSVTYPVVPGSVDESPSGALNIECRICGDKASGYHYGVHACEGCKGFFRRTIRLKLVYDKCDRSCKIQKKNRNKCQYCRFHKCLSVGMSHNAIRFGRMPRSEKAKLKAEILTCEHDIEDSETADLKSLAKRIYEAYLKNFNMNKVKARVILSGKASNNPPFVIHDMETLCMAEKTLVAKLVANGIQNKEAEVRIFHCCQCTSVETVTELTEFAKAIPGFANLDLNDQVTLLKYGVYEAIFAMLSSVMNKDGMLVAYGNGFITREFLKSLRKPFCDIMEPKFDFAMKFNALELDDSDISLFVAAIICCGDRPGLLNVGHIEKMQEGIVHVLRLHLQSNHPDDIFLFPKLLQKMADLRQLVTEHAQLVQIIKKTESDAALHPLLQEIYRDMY

[5] = HEK-293, 18 h, N.D. = not detected up to 100 μM
[6] = read-out: Mouse PPARγ EC50, HEK-293, 18 h, N.D. = not detected up to 100 μM

| Ki (hPPARγ LBD [1]) [µM] | Mouse PPARγ Maximal Fold Activation (Mouse PPARγ; [5]) | EC50 (Mouse PPARγ; [6]) [µM] | hPPARγ Maximal Fold Activation (hPPARγ) | concentration to reach saturation response (maximal activation) (hPPARγ) | EC50 (hPPARγ) [µM] | Structure (SMILES) | adipogenic activity (differentiation to adipocytes, Oil Red O) (3T3-L1 preadipocytes) | other results |
| --- | --- | --- | --- | --- | --- | --- | --- | --- |
| 0.24 | 2.93 | 0.93 | 3.58 | approximately 1 μM | 0.62 | C=CCc1cc(OC)c(O)c(-c2cc(CC=C)cc(OC)c2O)c1 [Compound 1, dieugenol] | induced 3T3-L1 preadipocyte differentiation | – |
| 0.32 | 2.98 | 0.38 | 3.34 | approximately 1 μM | 0.33 | CCCc1cc(OC)c(O)c(-c2cc(CCC)cc(OC)c2O)c1 [Compound 2, tetrahydrodieugenol] | induced 3T3-L1 preadipocyte differentiation | – |
| – | – | – | – | – | – | C=CCc1ccc(O)c(-c2cc(CC=C)ccc2O)c1 [Compound 3, magnolol] | induced 3T3-L1 preadipocyte differentiation | adipocyte differentiation [2]: enhances adipocyte differentiation; EC50 (Mouse PPARγ): 1.14 µM; fasting blood glucose [3]: decreased; plasma insulin levels [3]: decreased |
| – | – | – | – | – | – | C=CCc1ccc(O)c(OC)c1 [Compound 4, eugenol, reference compound] | no adipogenic activity | TRAP220/DRIP-2 coactivator peptide recruitment to the PPARγ LBD (hPPARγ LBD [4]): not active; binding to the hPPARγ LBD (hPPARγ LBD [1]; test concentrations up to 100 μM): did not bind to the receptor at all |
| – | – | – | – | – | – | CC(C)(Sc1ccc(CCN(CCCCC2CCCCC2)C(=O)NC2CCCCC2)cc1)C(=O)O [GW7647] | – | hPPARα Maximal Fold Activation (hPPARα): 3.09 |
